Measurements: ChEMBL document CHEMBL2163204, “Synthesis and nicotinic acetylcholine receptor in vitro and in vivo pharmacological properties of 2'-fluoro-3'-(substituted phenyl)deschloroepibatidine analogues of 2'-fluoro-3'-(4-nitrophenyl)deschloroepibatidine” (J Med Chem, 2012)

Test system: Mus musculus
Experiment: Effect on hypothermia in mouse assessed as variation in rectal temperature at 10 mg/kg, sc measured after 30 mins by thermister probe based method
Format: functional
Conditions: route subcutaneous
How it was run: (§1)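 Rectal temperature measured by thermistor probe inserted 24 mm, before and 30 min after s.c. saline or compound. Change computed for each mouse. Room temperature 21–24 °C.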

SMILES	Activity [%]
N#Cc1ccc(-c2cc(C3CC4CCC3N4)cnc2F)cc1 (racemic)	0

Test system: Mus musculus
Experiment: Antinociception activity in mouse at 10 mg/kg, sc after 5 mins by tail-flick method
Format: functional
Conditions: route subcutaneous
How it was run: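 Mouse tail-flick: baseline latency 2–4 s, 10 s cutoff, tested 5 min after s.c. injection. %MPE = (test−control)/(10−control)×100. Eight to twelve mice per dose.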

SMILES	Activity [%]
c1cnc2cc3c(cc2n1)[C@@H]1CNC[C@H]3C1 [VARENICLINE]	11
NC(=O)c1ccc(-c2cc(C3CC4CCC3N4)cnc2F)cc1 (racemic)	16
O=[N+]([O-])c1ccc(-c2cc(C3CC4CCC3N4)cnc2F)cc1 (racemic)	5
N#Cc1ccc(-c2cc(C3CC4CCC3N4)cnc2F)cc1 (racemic)	4

Target: T1, Neuronal acetylcholine receptor subunit alpha-7 (Rattus norvegicus, UniProt Q05941)
Experiment: Displacement of [125I]iodoMLA from rat cerebral cortex alpha7 nAChR at 50 nM incubated for 2 hrs by microplate scintillation assay
Format: tissue-based
Conditions: not given
How it was run: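 Rat cerebral cortex membranes (3 mg wet weight) in Tris assay buffer pH 7.4. Run in triplicate, 2 h on ice. Nonspecific binding with 300 µM (–)-nicotine. Filtered onto BSA-presoaked GF/B and counted by microplate scintillation.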

T1 sequence (Q05941 whole entry): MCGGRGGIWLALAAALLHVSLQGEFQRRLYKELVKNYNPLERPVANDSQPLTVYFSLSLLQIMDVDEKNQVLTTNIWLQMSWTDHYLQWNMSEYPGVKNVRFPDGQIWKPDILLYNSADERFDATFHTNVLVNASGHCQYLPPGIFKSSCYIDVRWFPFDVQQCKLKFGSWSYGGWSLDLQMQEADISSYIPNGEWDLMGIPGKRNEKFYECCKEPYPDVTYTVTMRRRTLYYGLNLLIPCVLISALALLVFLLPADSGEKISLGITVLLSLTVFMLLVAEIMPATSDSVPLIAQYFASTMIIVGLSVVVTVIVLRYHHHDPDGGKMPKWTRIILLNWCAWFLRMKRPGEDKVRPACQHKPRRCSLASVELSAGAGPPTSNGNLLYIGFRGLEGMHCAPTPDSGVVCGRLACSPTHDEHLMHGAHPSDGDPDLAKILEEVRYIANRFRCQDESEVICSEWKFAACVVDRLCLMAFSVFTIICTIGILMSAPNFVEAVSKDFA

SMILES	Ki [µM]
NC(=O)c1ccc(-c2cc(C3CC4CCC3N4)cnc2F)cc1 (racemic)	1.87
O=[N+]([O-])c1ccc(-c2cc(C3CC4CCC3N4)cnc2F)cc1 (racemic)	> 2
N#Cc1ccc(-c2cc(C3CC4CCC3N4)cnc2F)cc1 (racemic)	> 2

Target: Neuronal acetylcholine receptor subunit alpha-7 (Rattus norvegicus) (UniProt Q05941)
Experiment: Agonist activity at rat alpha7 nAChR expressed in Xenopus laevis oocytes at 100 uM after 2 to 6 days by two electrode voltage clamp assay relative to acetylcholine
Format: functional, cell-based
Conditions: Oocyte
How it was run: (§2)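 Two-electrode voltage clamp on Xenopus oocytes injected with rat subunit cRNA (α3β4 at 1:1 molar ratio), incubated at 19 °C in modified Barth's saline (pH 7.6). Oocytes perfused with ND96 (pH 7.5) at 20–25 °C. 100 µM compound applied for 15 s (α3β4) or 5 s (α7), 3-min washes. Response compared with the mean of three preceding ACh applications and expressed as % of maximal ACh response.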

Sequence of Neuronal acetylcholine receptor subunit alpha-7 (Rattus norvegicus) (Q05941 whole entry): as above

SMILES	%max [%]
c1cnc2cc3c(cc2n1)[C@@H]1CNC[C@H]3C1 [VARENICLINE]	74
NC(=O)c1ccc(-c2cc(C3CC4CCC3N4)cnc2F)cc1 (racemic)	17
Clc1ccc([C@H]2CC3CCC2N3)cn1 (mixture of isomers)	150
O=[N+]([O-])c1ccc(-c2cc(C3CC4CCC3N4)cnc2F)cc1 (racemic)	6
N#Cc1ccc(-c2cc(C3CC4CCC3N4)cnc2F)cc1 (racemic)	3

Target: not listed separately
Experiment: Displacement of [3H]epibatidine from rat cerebral cortex alpha4beta2* nAChR incubated for 4 hrs by liquid scintillation assay
Format: tissue-based
Conditions: not given
How it was run: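 Washed rat cerebral cortex membranes (3 mg wet weight) in 50 mM Tris pH 7.4 with 120 mM NaCl, 5 mM KCl, 2 mM CaCl2, 1 mM MgCl2. 4 h at room temperature. Nonspecific binding with 300 µM (–)-nicotine. Filtration on PEI-soaked GF/B. Ki from IC50 by Cheng–Prusoff.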

SMILES	Ki [nM]
NC(=O)c1ccc(-c2cc(C3CC4CCC3N4)cnc2F)cc1 (racemic)	0.12
O=[N+]([O-])c1ccc(-c2cc(C3CC4CCC3N4)cnc2F)cc1 (racemic)	0.009
N#Cc1ccc(-c2cc(C3CC4CCC3N4)cnc2F)cc1 (racemic)	0.19

Test system: Mus musculus
Experiment: Antinociception activity in sc dosed mouse after 5 mins by tail-flick method
Conditions: not given

SMILES	ED50 [mg/kg]
Clc1ccc([C@H]2CC3CCC2N3)cn1 (mixture of isomers)	0.006

Test system: Mus musculus
Experiment: Antagonist activity in mouse assessed as inhibition of nicotine-induced antinociception at 2000 ug/kg, sc after 5 mins by hot plate method
Format: functional
Conditions: not given

SMILES	inhibition in vivo at 2 mg/kg [%]
NC(=O)c1ccc(-c2cc(C3CC4CCC3N4)cnc2F)cc1 (racemic)	1

Test system: Mus musculus
Experiment: Antagonist activity in sc dosed mouse assessed as inhibition of nicotine-induced antinociception after 5 mins by tail flick method
Format: functional
Conditions: not given

SMILES	AD50 [mg/kg]
c1cnc2cc3c(cc2n1)[C@@H]1CNC[C@H]3C1 [VARENICLINE]	0.0002
NC(=O)c1ccc(-c2cc(C3CC4CCC3N4)cnc2F)cc1 (racemic)	0.009
O=[N+]([O-])c1ccc(-c2cc(C3CC4CCC3N4)cnc2F)cc1 (racemic)	0.003

Target: T2, Neuronal acetylcholine receptor; alpha4/beta2 (Rattus norvegicus) (UniProt P09483+P12390)
Experiment: Antagonist activity at rat alpha4beta2 nAChR expressed in Xenopus laevis oocytes assessed as inhibition of acetylcholine-induced response at 100 uM after 2 to 6 days by two electrode voltage clamp assay
Format: functional, cell-based
Conditions: Oocyte
How it was run: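 Xenopus oocytes expressing rat nAChRs (α4β2 and α3β4 subunits injected at 1:1), recorded by two-electrode voltage clamp in ND96 (pH 7.5) at 20–25 °C. Current compared with the mean of three preceding ACh-alone responses and given as % remaining.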

SMILES	inhibition [%]
c1cnc2cc3c(cc2n1)[C@@H]1CNC[C@H]3C1 [VARENICLINE]	38
NC(=O)c1ccc(-c2cc(C3CC4CCC3N4)cnc2F)cc1 (racemic)	6
O=[N+]([O-])c1ccc(-c2cc(C3CC4CCC3N4)cnc2F)cc1 (racemic)	6
N#Cc1ccc(-c2cc(C3CC4CCC3N4)cnc2F)cc1 (racemic)	8

Target: Neuronal acetylcholine receptor; alpha4/beta2 (Rattus norvegicus, UniProt P09483+P12390)
Experiment: Antagonist activity at rat alpha4beta2 nAChR expressed in Xenopus laevis oocytes assessed as inhibition of acetylcholine-induced response after 2 to 6 days by two electrode voltage clamp assay
Format: functional, cell-based, Oocyte
Conditions: not given

Sequence of Neuronal acetylcholine receptor; alpha4/beta2 (P09483 whole entry): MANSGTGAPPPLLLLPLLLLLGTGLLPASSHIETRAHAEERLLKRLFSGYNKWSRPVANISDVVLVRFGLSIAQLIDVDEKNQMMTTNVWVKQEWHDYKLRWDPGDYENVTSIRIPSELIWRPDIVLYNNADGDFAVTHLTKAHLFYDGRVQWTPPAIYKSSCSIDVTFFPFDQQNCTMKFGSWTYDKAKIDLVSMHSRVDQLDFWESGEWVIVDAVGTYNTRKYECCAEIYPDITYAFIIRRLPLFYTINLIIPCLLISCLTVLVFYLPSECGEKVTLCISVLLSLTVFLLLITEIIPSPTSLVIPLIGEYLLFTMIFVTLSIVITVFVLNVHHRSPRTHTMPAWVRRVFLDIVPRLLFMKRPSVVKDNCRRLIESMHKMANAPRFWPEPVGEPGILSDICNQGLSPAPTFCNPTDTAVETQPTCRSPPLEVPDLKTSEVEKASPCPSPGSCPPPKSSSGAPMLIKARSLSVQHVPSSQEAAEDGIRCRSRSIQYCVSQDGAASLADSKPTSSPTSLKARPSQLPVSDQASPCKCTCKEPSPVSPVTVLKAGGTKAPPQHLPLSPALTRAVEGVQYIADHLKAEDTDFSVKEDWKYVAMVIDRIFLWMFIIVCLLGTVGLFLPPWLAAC
Sequence of Neuronal acetylcholine receptor; alpha4/beta2 (P12390 whole entry): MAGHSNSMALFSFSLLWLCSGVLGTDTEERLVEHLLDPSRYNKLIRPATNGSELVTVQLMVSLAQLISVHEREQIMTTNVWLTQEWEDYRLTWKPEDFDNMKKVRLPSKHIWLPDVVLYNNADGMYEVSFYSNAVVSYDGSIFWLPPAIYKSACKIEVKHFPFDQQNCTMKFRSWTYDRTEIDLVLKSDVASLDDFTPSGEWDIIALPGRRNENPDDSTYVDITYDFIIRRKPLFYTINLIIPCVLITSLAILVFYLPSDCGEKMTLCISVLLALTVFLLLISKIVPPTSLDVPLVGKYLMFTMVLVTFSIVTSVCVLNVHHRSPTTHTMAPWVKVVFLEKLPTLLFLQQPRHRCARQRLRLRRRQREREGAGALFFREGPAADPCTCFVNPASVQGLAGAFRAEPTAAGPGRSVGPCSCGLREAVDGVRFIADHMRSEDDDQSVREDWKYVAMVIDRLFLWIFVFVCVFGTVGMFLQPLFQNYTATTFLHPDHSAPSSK

SMILES	IC50 [µM]
NC(=O)c1ccc(-c2cc(C3CC4CCC3N4)cnc2F)cc1 (racemic)	1.5
O=[N+]([O-])c1ccc(-c2cc(C3CC4CCC3N4)cnc2F)cc1 (racemic)	3.2
N#Cc1ccc(-c2cc(C3CC4CCC3N4)cnc2F)cc1 (racemic)	11

Target: Neuronal acetylcholine receptor subunit alpha-7 (Rattus norvegicus) (UniProt Q05941)
Experiment: Antagonist activity at rat alpha7 nAChR expressed in Xenopus laevis oocytes assessed as inhibition of acetylcholine-induced response at 100 uM after 2 to 6 days by two electrode voltage clamp assay
Format: functional, cell-based
Conditions: Oocyte

SMILES	inhibition [%]
NC(=O)c1ccc(-c2cc(C3CC4CCC3N4)cnc2F)cc1 (racemic)	54
O=[N+]([O-])c1ccc(-c2cc(C3CC4CCC3N4)cnc2F)cc1 (racemic)	55
N#Cc1ccc(-c2cc(C3CC4CCC3N4)cnc2F)cc1 (racemic)	49

Target: T3, Neuronal acetylcholine receptor; alpha3/beta4 (Rattus norvegicus) (UniProt P04757+P12392)
Experiment: Agonist activity at rat alpha3beta4 nAChR expressed in Xenopus laevis oocytes at 100 uM after 2 to 6 days by two electrode voltage clamp assay relative to acetylcholine
Format: functional, cell-based
Conditions: Oocyte
How it was run: as §2

SMILES	%max [%]
c1cnc2cc3c(cc2n1)[C@@H]1CNC[C@H]3C1 [VARENICLINE]	66
NC(=O)c1ccc(-c2cc(C3CC4CCC3N4)cnc2F)cc1 (racemic)	8
Clc1ccc([C@H]2CC3CCC2N3)cn1 (mixture of isomers)	97
O=[N+]([O-])c1ccc(-c2cc(C3CC4CCC3N4)cnc2F)cc1 (racemic)	4
N#Cc1ccc(-c2cc(C3CC4CCC3N4)cnc2F)cc1 (racemic)	6

Test system: Mus musculus
Experiment: Antinociception activity in mouse assessed as reaction time taken for jumping or licking paws at 10 mg/kg, sc after 5 mins by hot plate method
Format: functional
Conditions: route subcutaneous
How it was run: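 Mice placed on a 55 °C hot plate; latency is time to jump or paw-lick. Two baseline latencies taken at least 10 min apart. Tested 5 min after s.c. dosing. %MPE computed with a 40 s maximum. Eight mice per dose.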

SMILES	Activity [%]
c1cnc2cc3c(cc2n1)[C@@H]1CNC[C@H]3C1 [VARENICLINE]	10
NC(=O)c1ccc(-c2cc(C3CC4CCC3N4)cnc2F)cc1 (racemic)	60
N#Cc1ccc(-c2cc(C3CC4CCC3N4)cnc2F)cc1 (racemic)	18

Test system: Mus musculus
Experiment: Effect on spontaneous locomotor activity in mouse at 10 mg/kg, sc after 5 mins by photocell based method
Format: functional
Conditions: route subcutaneous
How it was run: (§3)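 Mice put into photocell activity cages 5 min after s.c. saline or compound. Beam interruptions counted over the next 10 min.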

SMILES	Activity [%]
N#Cc1ccc(-c2cc(C3CC4CCC3N4)cnc2F)cc1 (racemic)	0

Test system: Mus musculus
Experiment: Antagonist activity in sc dosed mouse assessed as inhibition of nicotine-induced antinociception after 5 mins by hot plate method
Format: functional
Conditions: not given

SMILES	AD50 [mg/kg]
c1cnc2cc3c(cc2n1)[C@@H]1CNC[C@H]3C1 [VARENICLINE]	0.47
O=[N+]([O-])c1ccc(-c2cc(C3CC4CCC3N4)cnc2F)cc1 (racemic)	0.12

Test system: Mus musculus
Experiment: Effect on spontaneous locomotor activity in sc dosed mouse after 5 mins by photocell based method
Format: functional
Conditions: not given
How it was run: as §3

SMILES	ED50 [mg/kg]
c1cnc2cc3c(cc2n1)[C@@H]1CNC[C@H]3C1 [VARENICLINE]	2.1
Clc1ccc([C@H]2CC3CCC2N3)cn1 (mixture of isomers)	0.001
O=[N+]([O-])c1ccc(-c2cc(C3CC4CCC3N4)cnc2F)cc1 (racemic)	0.22

Target: Neuronal acetylcholine receptor; alpha3/beta4 (Rattus norvegicus, UniProt P04757+P12392)
Experiment: Antagonist activity at rat alpha3beta4 nAChR expressed in Xenopus laevis oocytes assessed as inhibition of acetylcholine-induced response after 2 to 6 days by two electrode voltage clamp assay
Format: functional, cell-based, Oocyte
Conditions: not given

Sequence of Neuronal acetylcholine receptor; alpha3/beta4 (P04757 whole entry): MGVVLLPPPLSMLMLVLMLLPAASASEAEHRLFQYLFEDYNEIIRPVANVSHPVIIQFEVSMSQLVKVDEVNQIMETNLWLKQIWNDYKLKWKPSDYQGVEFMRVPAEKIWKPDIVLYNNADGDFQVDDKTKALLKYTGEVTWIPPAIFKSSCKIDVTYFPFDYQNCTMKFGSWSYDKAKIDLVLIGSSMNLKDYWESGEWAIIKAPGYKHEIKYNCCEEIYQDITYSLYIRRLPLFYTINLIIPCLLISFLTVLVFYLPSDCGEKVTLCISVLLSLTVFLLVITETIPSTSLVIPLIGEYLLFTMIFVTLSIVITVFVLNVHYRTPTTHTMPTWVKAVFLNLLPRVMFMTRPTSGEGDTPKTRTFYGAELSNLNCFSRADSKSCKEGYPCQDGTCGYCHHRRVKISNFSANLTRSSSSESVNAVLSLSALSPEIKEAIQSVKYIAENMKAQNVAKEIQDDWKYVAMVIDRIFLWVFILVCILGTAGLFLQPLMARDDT
Sequence of Neuronal acetylcholine receptor; alpha3/beta4 (P12392 whole entry): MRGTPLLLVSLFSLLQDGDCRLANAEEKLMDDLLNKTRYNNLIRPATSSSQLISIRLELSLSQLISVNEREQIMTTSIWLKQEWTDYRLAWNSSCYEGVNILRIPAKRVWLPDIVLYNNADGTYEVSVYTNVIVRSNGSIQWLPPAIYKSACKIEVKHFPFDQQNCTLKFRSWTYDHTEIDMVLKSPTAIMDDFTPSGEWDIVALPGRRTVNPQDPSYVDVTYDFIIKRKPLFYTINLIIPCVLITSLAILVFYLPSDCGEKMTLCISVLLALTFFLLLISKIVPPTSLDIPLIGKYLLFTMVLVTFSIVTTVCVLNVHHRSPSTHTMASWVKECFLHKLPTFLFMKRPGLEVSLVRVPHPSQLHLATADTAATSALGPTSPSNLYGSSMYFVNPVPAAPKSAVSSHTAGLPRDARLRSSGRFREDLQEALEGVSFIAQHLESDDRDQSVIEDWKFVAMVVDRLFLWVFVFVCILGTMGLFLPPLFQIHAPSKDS

SMILES	IC50 [µM]
NC(=O)c1ccc(-c2cc(C3CC4CCC3N4)cnc2F)cc1 (racemic)	35
O=[N+]([O-])c1ccc(-c2cc(C3CC4CCC3N4)cnc2F)cc1 (racemic)	7.9
N#Cc1ccc(-c2cc(C3CC4CCC3N4)cnc2F)cc1 (racemic)	7

Target: T2, Neuronal acetylcholine receptor; alpha4/beta2 (Rattus norvegicus)
Experiment: Agonist activity at rat alpha4beta2 nAChR expressed in Xenopus laevis oocytes at 100 uM after 2 to 6 days by two electrode voltage clamp assay relative to acetylcholine
Format: functional, cell-based
Conditions: Oocyte

SMILES	%max [%]
c1cnc2cc3c(cc2n1)[C@@H]1CNC[C@H]3C1 [VARENICLINE]	13
NC(=O)c1ccc(-c2cc(C3CC4CCC3N4)cnc2F)cc1 (racemic)	3.5
Clc1ccc([C@H]2CC3CCC2N3)cn1 (mixture of isomers)	131
O=[N+]([O-])c1ccc(-c2cc(C3CC4CCC3N4)cnc2F)cc1 (racemic)	0
N#Cc1ccc(-c2cc(C3CC4CCC3N4)cnc2F)cc1 (racemic)	0

Target: T3, Neuronal acetylcholine receptor; alpha3/beta4 (Rattus norvegicus)
Experiment: Antagonist activity at rat alpha3beta4 nAChR expressed in Xenopus laevis oocytes assessed as inhibition of acetylcholine-induced response at 100 uM after 2 to 6 days by two electrode voltage clamp assay
Format: functional, cell-based
Conditions: Oocyte
How it was run: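 Xenopus oocytes expressing rat nAChRs (α4β2 and α3β4 subunits injected at 1:1), recorded by two-electrode voltage clamp in ND96 (pH 7.5) at 20–25 °C. […] Current compared with the mean of three preceding ACh-alone responses and given as % remaining.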

SMILES	inhibition [%]
NC(=O)c1ccc(-c2cc(C3CC4CCC3N4)cnc2F)cc1 (racemic)	36
O=[N+]([O-])c1ccc(-c2cc(C3CC4CCC3N4)cnc2F)cc1 (racemic)	9
N#Cc1ccc(-c2cc(C3CC4CCC3N4)cnc2F)cc1 (racemic)	17

Test system: Mus musculus
Experiment: Antinociception activity in sc dosed mouse assessed as reaction time taken for jumping or licking paws after 5 mins by hot plate method
Conditions: not given

SMILES	ED50 [mg/kg]
Clc1ccc([C@H]2CC3CCC2N3)cn1 (mixture of isomers)	0.004

Test system: Mus musculus
Experiment: Antagonist activity in mouse assessed as inhibition of nicotine-induced antinociception at 10000 ug/kg, sc after 5 mins by hot plate method
Format: functional
Conditions: not given

SMILES	inhibition in vivo at 10 mg/kg [%]
N#Cc1ccc(-c2cc(C3CC4CCC3N4)cnc2F)cc1 (racemic)	24

Test system: Mus musculus
Experiment: Effect on hypothermia in sc dosed mouse assessed as variation in rectal temperature measured after 30 mins by thermister probe based method
Format: functional
Conditions: 0.5 h
How it was run: as §1

SMILES	ED50 [mg/kg]
c1cnc2cc3c(cc2n1)[C@@H]1CNC[C@H]3C1 [VARENICLINE]	2.8
NC(=O)c1ccc(-c2cc(C3CC4CCC3N4)cnc2F)cc1 (racemic)	4.2
Clc1ccc([C@H]2CC3CCC2N3)cn1 (mixture of isomers)	0.004
O=[N+]([O-])c1ccc(-c2cc(C3CC4CCC3N4)cnc2F)cc1 (racemic)	0.21

Target: T1, Neuronal acetylcholine receptor subunit alpha-7
Experiment: Antagonist activity at rat alpha7 nAChR expressed in Xenopus laevis oocytes assessed as inhibition of acetylcholine-induced response after 2 to 6 days by two electrode voltage clamp assay
Format: functional, cell-based, Oocyte
Conditions: not given

SMILES	IC50 [µM]
NC(=O)c1ccc(-c2cc(C3CC4CCC3N4)cnc2F)cc1 (racemic)	35
O=[N+]([O-])c1ccc(-c2cc(C3CC4CCC3N4)cnc2F)cc1 (racemic)	32
N#Cc1ccc(-c2cc(C3CC4CCC3N4)cnc2F)cc1 (racemic)	98
